Measured values as given in ChEMBL document CHEMBL1932999, “Increased susceptibility to resveratrol of Helicobacter pylori strains isolated from patients with gastric carcinoma” (2011).
≈ marks a conversion by molar mass, not a printed value.

What was measured:
[1] = test system: Helicobacter pylori; assay: Antibacterial activity against CagA-expressing Helicobacter pylori 18K7 isolated from gastric carcinoma patient after 48 hrs compound exposure followed by incubation on Columbia-blood agar plate for 3 to 5 days; type: functional
Method in brief: (§1)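 Compound dissolved in water with 4% DMSO, filter-sterilized, and serially twofold diluted in Brucella broth with 10% bovine fetal serum. Inoculum from 48 h microaerobic Brucella agar-BFS cultures, added at approximately 10^6 CFU/mL final. Broth incubated microaerobically at 37 °C for 24 or 48 h, then each dilution subcultured onto Columbia-blood agar. MBC is the lowest concentration with no growth on subculture. Triplicate; mean ± SD.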

[2] = test system: Helicobacter pylori; assay: Bactericidal activity against CagA-expressing Helicobacter pylori 328 isolated from chronic gastritis patient compound exposure followed by incubation on Columbia-blood agar plate for 3 to 5 days; type: functional, organism-based; conditions: TDE = time-dependent effect
Method in brief: (§2)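 Broth microdilution MBC against clinical H. pylori isolates (cagA by PCR; stocks kept frozen in Columbia broth with 20% glycerol). Compound dissolved in water with 4% DMSO, filter-sterilized, double diluted in Brucella broth with 10% fetal bovine serum. Inoculum about 10^6 CFU/mL from 48 h microaerobic Brucella agar-BFS cultures. Plates held microaerobically at 37 °C for 24 and 48 h. Each well was then spotted onto Columbia-blood agar for 3-5 days. MBC is the lowest concentration giving no regrowth. Triplicate, mean ± SD.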

[3] = test system: Helicobacter pylori; assay: Bactericidal activity against CagA-deficient Helicobacter pylori G12 isolated from chronic gastritis patient compound exposure followed by incubation on Columbia-blood agar plate for 3 to 5 days; type: functional, organism-based; conditions: TDE = time-dependent effect; method in brief: as §2
[4] = test system: Helicobacter pylori; assay: Antibacterial activity against CagA-expressing Helicobacter pylori 3Cb isolated from gastric carcinoma patient after 24 hrs compound exposure followed by incubation on Columbia-blood agar plate for 3 to 5 days; type: functional; method in brief: as §1
[5] = test system: Helicobacter pylori; assay: Antibacterial activity against CagA-expressing Helicobacter pylori 10Kb isolated from gastric carcinoma patient after 24 hrs compound exposure followed by incubation on Columbia-blood agar plate for 3 to 5 days; type: functional; method in brief: as §1
[6] = test system: Helicobacter pylori; assay: Antibacterial activity against CagA-expressing Helicobacter pylori G39 isolated from chronic gastritis patient after 24 hrs compound exposure followed by incubation on Columbia-blood agar plate for 3 to 5 days; type: functional; method in brief: as §1
[7] = test system: Helicobacter pylori; assay: Bactericidal activity against CagA-expressing Helicobacter pylori G27 isolated from chronic gastritis patient compound exposure followed by incubation on Columbia-blood agar plate for 3 to 5 days; type: functional; conditions: TDE = time-dependent effect; method in brief: as §2
[8] = test system: Helicobacter pylori; assay: Antibacterial activity against CagA-expressing Helicobacter pylori SI10 isolated from chronic gastritis patient after 48 hrs compound exposure followed by incubation on Columbia-blood agar plate for 3 to 5 days; type: functional; method in brief: as §2
[9] = test system: Helicobacter pylori; assay: Bactericidal activity against CagA-deficient Helicobacter pylori Ba142 isolated from chronic gastritis patient compound exposure followed by incubation on Columbia-blood agar plate for 3 to 5 days; type: functional, organism-based; conditions: TDE = time-dependent effect; method in brief: as §2
[10] = test system: Helicobacter pylori; assay: Antibacterial activity against CagA-expressing Helicobacter pylori 17C7 isolated from gastric carcinoma patient after 24 hrs compound exposure followed by incubation on Columbia-blood agar plate for 3 to 5 days; type: functional; method in brief: as §1
[11] = test system: Helicobacter pylori; assay: Antibacterial activity against CagA-deficient Helicobacter pylori Ba142 isolated from chronic gastritis patient after 48 hrs compound exposure followed by incubation on Columbia-blood agar plate for 3 to 5 days; type: functional; method in brief: as §1
[12] = test system: Helicobacter pylori; assay: Antibacterial activity against CagA-expressing Helicobacter pylori 4Cb isolated from gastric carcinoma patient after 48 hrs compound exposure followed by incubation on Columbia-blood agar plate for 3 to 5 days; type: functional; method in brief: as §1
[13] = test system: Helicobacter pylori; assay: Antibacterial activity against CagA-expressing Helicobacter pylori 18K7 isolated from gastric carcinoma patient after 24 hrs compound exposure followed by incubation on Columbia-blood agar plate for 3 to 5 days; type: functional; method in brief: as §1
[14] = test system: Helicobacter pylori; assay: Antibacterial activity against CagA-expressing Helicobacter pylori G39 isolated from chronic gastritis patient after 48 hrs compound exposure followed by incubation on Columbia-blood agar plate for 3 to 5 days; type: functional; method in brief: as §1
[15] = test system: Helicobacter pylori; assay: Antibacterial activity against CagA-expressing Helicobacter pylori 10K isolated from gastric carcinoma patient after 48 hrs compound exposure followed by incubation on Columbia-blood agar plate for 3 to 5 days; type: functional; method in brief: as §1
[16] = test system: Helicobacter pylori; assay: Bactericidal activity against CagA-expressing Helicobacter pylori MD6 isolated from chronic gastritis patient compound exposure followed by incubation on Columbia-blood agar plate for 3 to 5 days; type: functional, organism-based; conditions: TDE = time-dependent effect; method in brief: as §2
[17] = test system: Helicobacter pylori; assay: Antibacterial activity against CagA-expressing Helicobacter pylori G20 isolated from chronic gastritis patient after 24 hrs compound exposure followed by incubation on Columbia-blood agar plate for 3 to 5 days; type: functional; method in brief: as §1
[18] = test system: Helicobacter pylori; assay: Antibacterial activity against CagA-deficient Helicobacter pylori G204 isolated from chronic gastritis patient after 24 hrs compound exposure followed by incubation on Columbia-blood agar plate for 3 to 5 days; type: functional; method in brief: as §1
[19] = test system: Helicobacter pylori; assay: Antibacterial activity against CagA-deficient Helicobacter pylori 328 KM isolated from chronic gastritis patient after 24 hrs compound exposure followed by incubation on Columbia-blood agar plate for 3 to 5 days; type: functional; method in brief: as §1
[20] = test system: Helicobacter pylori; assay: Antibacterial activity against CagA-expressing Helicobacter pylori 18C7 isolated from gastric carcinoma patient after 24 hrs compound exposure followed by incubation on Columbia-blood agar plate for 3 to 5 days; type: functional; method in brief: as §1
[21] = test system: Helicobacter pylori; assay: Bactericidal activity against CagA-deficient Helicobacter pylori G50 isolated from chronic gastritis patient compound exposure followed by incubation on Columbia-blood agar plate for 3 to 5 days; type: functional, organism-based; conditions: TDE = time-dependent effect; method in brief: as §2
[22] = test system: Helicobacter pylori; assay: Bactericidal activity against CagA-expressing Helicobacter pylori MDO21 isolated from chronic gastritis patient compound exposure followed by incubation on Columbia-blood agar plate for 3 to 5 days; type: functional, organism-based; conditions: TDE = time-dependent effect; method in brief: as §2
[23] = test system: Helicobacter pylori; assay: Bactericidal activity against CagA-expressing Helicobacter pylori Ma01 isolated from chronic gastritis patient compound exposure followed by incubation on Columbia-blood agar plate for 3 to 5 days; type: functional, organism-based; conditions: TDE = time-dependent effect; method in brief: as §2
[24] = test system: Helicobacter pylori; assay: Antibacterial activity against CagA-expressing Helicobacter pylori Ma01 isolated from chronic gastritis patient after 24 hrs compound exposure followed by incubation on Columbia-blood agar plate for 3 to 5 days; type: functional; method in brief: as §1
[25] = test system: Helicobacter pylori; assay: Bactericidal activity against CagA-expressing Helicobacter pylori CCUG17874 isolated from chronic gastritis patient compound exposure followed by incubation on Columbia-blood agar plate for 3 to 5 days; type: functional, organism-based; conditions: TDE = time-dependent effect; method in brief: as §2
[26] = test system: Helicobacter pylori; assay: Antibacterial activity against CagA-expressing Helicobacter pylori 1C1 isolated from gastric carcinoma patient after 48 hrs compound exposure followed by incubation on Columbia-blood agar plate for 3 to 5 days; type: functional; method in brief: as §1
[27] = test system: Helicobacter pylori; assay: Antibacterial activity against CagA-deficient Helicobacter pylori G21b isolated from chronic gastritis patient after 48 hrs compound exposure followed by incubation on Columbia-blood agar plate for 3 to 5 days; type: functional; method in brief: as §1
[28] = test system: Helicobacter pylori; assay: Antibacterial activity against CagA-deficient Helicobacter pylori G50 isolated from chronic gastritis patient after 24 hrs compound exposure followed by incubation on Columbia-blood agar plate for 3 to 5 days; type: functional; method in brief: as §1
[29] = test system: Helicobacter pylori; assay: Antibacterial activity against CagA-deficient Helicobacter pylori G50 isolated from chronic gastritis patient after 48 hrs compound exposure followed by incubation on Columbia-blood agar plate for 3 to 5 days; type: functional; method in brief: as §1
[30] = test system: Helicobacter pylori; assay: Antibacterial activity against CagA-expressing Helicobacter pylori MDO21 isolated from chronic gastritis patient after 24 hrs compound exposure followed by incubation on Columbia-blood agar plate for 3 to 5 days; type: functional; method in brief: as §1
[31] = test system: Helicobacter pylori; assay: Antibacterial activity against CagA-expressing Helicobacter pylori 2Ca isolated from gastric carcinoma patient after 24 hrs compound exposure followed by incubation on Columbia-blood agar plate for 3 to 5 days; type: functional; method in brief: as §1
[32] = test system: Helicobacter pylori; assay: Antibacterial activity against CagA-deficient Helicobacter pylori G104 isolated from chronic gastritis patient after 24 hrs compound exposure followed by incubation on Columbia-blood agar plate for 3 to 5 days; type: functional; method in brief: as §1
[33] = test system: Helicobacter pylori; assay: Antibacterial activity against CagA-expressing Helicobacter pylori 10K isolated from gastric carcinoma patient after 24 hrs compound exposure followed by incubation on Columbia-blood agar plate for 3 to 5 days; type: functional; method in brief: as §1
[34] = test system: Helicobacter pylori; assay: Bactericidal activity against CagA-deficient Helicobacter pylori 328 KM isolated from chronic gastritis patient compound exposure followed by incubation on Columbia-blood agar plate for 3 to 5 days; type: functional, organism-based; conditions: TDE = time-dependent effect; method in brief: as §2

Question: With `Oc1ccc(/C=C/c2cc(O)cc(O)c2)cc1` [RESVERATROL] as the compound, how does the MBC [1] read?
Answer: The MBC was 147 µg/mL (≈ 644 µM).

Question: What about the Activity [2] of the same compound?
Answer: Its Activity is “tde”.

Question: What about the Activity [3] of the same compound?
Answer: The Activity was “tde”.

Question: What about the MBC [4] of the same compound?
Answer: The MBC was 40 µg/mL (≈ 175 µM).

Question: What about the MBC [5] of the same compound?
Answer: The MBC was 147 µg/mL (≈ 644 µM).

Question: And the MBC [6]?
Answer: Its MBC is 640 µg/mL (≈ 2800 µM).

Question: And the Activity [7]?
Answer: The Activity was “tde”.

Question: What about the MBC [8] of the same compound?
Answer: The MBC was 295 µg/mL (≈ 1290 µM).

Question: What about the Activity [9] of the same compound?
Answer: Its Activity is “tde”.

Question: And the MBC [10]?
Answer: The MBC was 37 µg/mL (≈ 162 µM).

Question: What about the MBC [11] of the same compound?
Answer: Its MBC is 295 µg/mL (≈ 1290 µM).

Question: And the MBC [12]?
Answer: The MBC was 147 µg/mL (≈ 644 µM).

Question: What about the MBC [13] of the same compound?
Answer: Its MBC is 147 µg/mL (≈ 644 µM).

Question: What about the MBC [14] of the same compound?
Answer: Its MBC is 320 µg/mL (≈ 1400 µM).

Question: And the MBC [15]?
Answer: Its MBC is 74 µg/mL (≈ 324 µM).

Question: And the Activity [16]?
Answer: Its Activity is “tde”.

Question: And the MBC [17]?
Answer: The MBC was 1280 µg/mL (≈ 5610 µM).

Question: What about the MBC [18] of the same compound?
Answer: The MBC was 648 µg/mL (≈ 2840 µM).

Question: And the MBC [19]?
Answer: The MBC was 147 µg/mL (≈ 644 µM).

Question: And the MBC [20]?
Answer: The MBC was 37 µg/mL (≈ 162 µM).

Question: And the Activity [21]?
Answer: The Activity was “tde”.

Question: And the Activity [22]?
Answer: Its Activity is “tde”.

Question: And the Activity [23]?
Answer: Its Activity is “tde”.

Question: And the MBC [24]?
Answer: The MBC was 589 µg/mL (≈ 2580 µM).

Question: And the Activity [25]?
Answer: Its Activity is “tde”.

Question: What about the MBC [26] of the same compound?
Answer: Its MBC is 80 µg/mL (≈ 350 µM).

Question: What about the MBC [27] of the same compound?
Answer: The MBC was 295 µg/mL (≈ 1290 µM).

Question: What about the MBC [28] of the same compound?
Answer: The MBC was 295 µg/mL (≈ 1290 µM).

Question: And the MBC [29]?
Answer: The MBC was 295 µg/mL (≈ 1290 µM).

Question: What about the MBC [30] of the same compound?
Answer: Its MBC is 295 µg/mL (≈ 1290 µM).

Question: What about the MBC [31] of the same compound?
Answer: The MBC was 160 µg/mL (≈ 701 µM).

Question: And the MBC [32]?
Answer: The MBC was 295 µg/mL (≈ 1290 µM).

Question: And the MBC [33]?
Answer: Its MBC is 74 µg/mL (≈ 324 µM).

Question: What about the Activity [34] of the same compound?
Answer: The Activity was “tde”.
